# Test results from ChEMBL document CHEMBL1944511, “Bakuchiol derivatives as novel and potent cytotoxic agents: a report” (Eur J Med Chem, 2012).
# How the values were obtained:
# THP-1 [1] = test: Growth inhibition of human THP1 cells at 5 uM after 48 hrs by sulpharhodamine B assay; format: functional; details: THP-1, 48 h, read-out: GI
# Outline: (§1)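 Cells grown in RPMI-1640/MEM with 10% FCS, penicillin/streptomycin, 37 °C, 5% CO2. Seeded in 96-well plates, allowed to adhere overnight, then exposed 48 h to analogs in DMSO (vehicle <0.2% in controls). TCA-fixed, stained with 0.4% SRB in 1% acetic acid, dye solubilized in 10 mM Tris base, OD 570 nm (ref 620 nm). Mean ± SD of three experiments run in triplicate.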
# A549 [2] = test: Growth inhibition of human A549 cells at 50 uM after 48 hrs by sulpharhodamine B assay; format: functional; details: A549, 48 h, read-out: GI
# Outline: (§2)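 This is the SRB protein-stain assay on adherent cells in RPMI-1640/MEM with 10% FCS. Each compound in DMSO (vehicle <0.2%) was applied at a single fixed concentration for 48 h. Cells were fixed with TCA and stained with SRB, and the dye was solubilised in Tris and read at 570/620 nm. Percent growth inhibition is relative to vehicle-treated controls, reported as mean ± SD of three experiments run in triplicate.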
# A549 [3] = test: Cytotoxicity against human A549 cells after 48 hrs by sulpharhodamine B assay; format: functional, cell-based; details: A549, 48 h
# Outline: (§3)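 Cells were grown in RPMI-1640/MEM with 10% FCS and penicillin/streptomycin at 37 °C under 5% CO2, then seeded and left to adhere overnight. Analogs in DMSO (vehicle <0.2%) were added at several concentrations for 48 h. Cells were fixed with cold 50% TCA, stained with 0.4% SRB in 1% acetic acid, solubilised in 10 mM Tris, and read at OD 570/620 nm. IC50 came from non-linear regression.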
# PC-3 [4] = test: Growth inhibition of human PC3 cells at 10 uM after 48 hrs by sulpharhodamine B assay; format: functional; details: PC-3, 48 h, read-out: GI; outline: as §2
# OVCAR-5 [5] = test: Growth inhibition of human OVCAR5 cells at 50 uM after 48 hrs by sulpharhodamine B assay; format: functional; details: OVCAR-5, 48 h, read-out: GI; outline: as §2
# IMR-32 [6] = test: Growth inhibition of human IMR32 cells at 5 uM after 48 hrs by sulpharhodamine B assay; format: functional; details: IMR-32, 48 h, read-out: GI; outline: as §2
# HL-60 [7] = test: Induction of apoptosis in human HL60 cells assessed as loss of mitochondrial membrane potential after 24 hrs by rodamine-123 staining-based flow cytometric analysis; format: functional, cell-based
# HL-60 [8] = test: Induction of apoptosis in human HL60 cells assessed as loss of mitochondrial membrane potential at 30 uM after 24 hrs by rodamine-123 staining-based flow cytometric analysis; format: functional
# MCF7 [9] = test: Growth inhibition of human MCF7 cells at 5 uM after 48 hrs by sulpharhodamine B assay; format: functional; details: MCF7, 48 h, read-out: GI; outline: as §2
# HEp-2 [10] = test: Growth inhibition of human Hep2 cells at 5 uM after 48 hrs by sulpharhodamine B assay; format: functional; details: HEp-2, 48 h, read-out: GI; outline: as §2
# HL-60 [11] = test: Induction of apoptosis in human HL60 cells assessed as loss of mitochondrial membrane potential at 1 uM after 24 hrs by rodamine-123 staining-based flow cytometric analysis (reference value: 6%); format: functional
# HEp-2 [12] = test: Growth inhibition of human Hep2 cells at 10 uM after 48 hrs by sulpharhodamine B assay; format: functional; details: HEp-2, 48 h, read-out: GI; outline: as §2
# HL-60 [13] = test: Cytotoxicity against human HL60 cells after 48 hrs by sulpharhodamine B assay; format: functional, cell-based; details: HL-60, 48 h, in the assay text read “MTT assay” for “sulpharhodamine B assay”
# PC-3 [14] = test: Growth inhibition of human PC3 cells at 20 uM after 48 hrs by sulpharhodamine B assay; format: functional; details: PC-3, 48 h, read-out: GI; outline: as §2
# IMR-32 [15] = test: Growth inhibition of human IMR32 cells at 20 uM after 48 hrs by sulpharhodamine B assay; format: functional; details: IMR-32, 48 h, read-out: GI; outline: as §2
# A549 [16] = test: Growth inhibition of human A549 cells at 20 uM after 48 hrs by sulpharhodamine B assay; format: functional; details: A549, 48 h, read-out: GI; outline: as §2
# PC-3 [17] = test: Growth inhibition of human PC3 cells at 30 uM after 48 hrs by sulpharhodamine B assay; format: functional; details: PC-3, 48 h, read-out: GI; outline: as §1
# HeLa [18] = test: Growth inhibition of human HeLa cells at 50 uM after 48 hrs by sulpharhodamine B assay; format: functional; details: read-out: GI; outline: as §2
# OVCAR-5 [19] = test: Growth inhibition of human OVCAR5 cells at 30 uM after 48 hrs by sulpharhodamine B assay; format: functional; details: OVCAR-5, 48 h, read-out: GI; outline: as §2
# MCF7 [20] = test: Growth inhibition of human MCF7 cells at 50 uM after 48 hrs by sulpharhodamine B assay; format: functional; details: MCF7, 48 h, read-out: GI; outline: as §2
# HL-60 [21] = test: Induction of apoptosis in human HL60 cells assessed as loss of mitochondrial membrane potential at 10 uM after 24 hrs by rodamine-123 staining-based flow cytometric analysis (reference value: 6%); format: functional
# HEp-2 [22] = test: Growth inhibition of human Hep2 cells at 30 uM after 48 hrs by sulpharhodamine B assay; format: functional; details: HEp-2, 48 h, read-out: GI; outline: as §2
# DU-145 [23] = test: Growth inhibition of human DU145 cells at 10 uM after 48 hrs by sulpharhodamine B assay; format: functional; details: DU-145, 48 h, read-out: GI; outline: as §2
# THP-1 [24] = test: Cytotoxicity against human THP1 cells after 48 hrs by sulpharhodamine B assay; format: functional, cell-based; details: THP-1, 48 h; outline: as §3
# PC-3 [25] = test: Cytotoxicity against human PC3 cells after 48 hrs by sulpharhodamine B assay; format: functional, cell-based; details: PC-3, 48 h; outline: as §3
# HEp-2 [26] = test: Cytotoxicity against human Hep2 cells after 48 hrs by sulpharhodamine B assay; format: functional, cell-based; details: HEp-2, 48 h; outline: as §3
# MCF7 [27] = test: Growth inhibition of human MCF7 cells at 10 uM after 48 hrs by sulpharhodamine B assay; format: functional; details: MCF7, 48 h, read-out: GI; outline: as §2
# DU-145 [28] = test: Growth inhibition of human DU145 cells at 20 uM after 48 hrs by sulpharhodamine B assay; format: functional; details: DU-145, 48 h, read-out: GI; outline: as §2
# HCT-15 = test: Growth inhibition of human HCT15 cells at 5 uM after 48 hrs by sulpharhodamine B assay; format: functional; details: HCT-15, 48 h, read-out: GI; outline: as §2
# IMR-32 [29] = test: Growth inhibition of human IMR32 cells at 50 uM after 48 hrs by sulpharhodamine B assay; format: functional; details: IMR-32, 48 h, read-out: GI; outline: as §2
# HeLa [30] = test: Growth inhibition of human HeLa cells at 30 uM after 48 hrs by sulpharhodamine B assay; format: functional; details: read-out: GI; outline: as §2
# HL-60 [31] = test: Induction of apoptosis in human HL60 cells assessed as increase in […] sub-G0 fraction at 20 uM by propidium iodide staining-based flow cytometric analysis (reference value: 6%); format: functional
# HL-60 [32] = test: Induction of apoptosis in human HL60 cells assessed as increase in […] sub-G0 fraction at 10 uM by propidium iodide staining-based flow cytometric analysis (reference value: 6%); format: functional
# DU-145 [33] = test: Cytotoxicity against human DU145 cells after 48 hrs by sulpharhodamine B assay; format: functional, cell-based; details: DU-145, 48 h; outline: as §3
# IMR-32 [34] = test: Growth inhibition of human IMR32 cells at 30 uM after 48 hrs by sulpharhodamine B assay; format: functional; details: IMR-32, 48 h, read-out: GI; outline: as §2
# HL-60 [35] = test: Cytotoxicity against human HL60 cells after 24 hrs by MTT assay; format: functional, cell-based; details: for IC50: HL-60, 24 h
# Outline: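 Exponentially growing HL-60 cells (1.5×10^4 per well) in 96-well plates were exposed to a range of compound concentrations in DMSO, with vehicle-only controls. MTT (2.5 mg/mL stock) was added for 3–4 h at 37 °C, and formazan was dissolved in DMSO and read at OD 570/620 nm. […] Data are mean ± SD of n = 6 wells from two experiments.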
# PC-3 [36] = test: Growth inhibition of human PC3 cells at 5 uM after 48 hrs by sulpharhodamine B assay; format: functional; details: PC-3, 48 h, read-out: GI; outline: as §1
Compound,inhibition of growth at 5 µM (THP-1 [1]),inhibition of growth at 50 µM (A549 [2]),IC50 (A549 [3]),inhibition of growth at 10 µM (PC-3 [4]),inhibition of growth at 50 µM (OVCAR-5 [5]),inhibition of growth at 5 µM (IMR-32 [6]),Activity (HL-60 [7]),Activity (HL-60 [8]),inhibition of growth at 5 µM (MCF7 [9]),inhibition of growth at 5 µM (HEp-2 [10]),Activity (HL-60 [11]),inhibition of growth at 10 µM (HEp-2 [12]),IC50 (HL-60 [13]),inhibition of growth at 20 µM (PC-3 [14]),inhibition of growth at 20 µM (IMR-32 [15]),inhibition of growth at 20 µM (A549 [16]),inhibition of growth at 30 µM (PC-3 [17]),inhibition of growth at 50 µM (HeLa [18]),inhibition of growth at 30 µM (OVCAR-5 [19]),inhibition of growth at 50 µM (MCF7 [20]),other results
COc1ccc(/C=C/[C@](C)(/C=C/c2ccc(O)cc2)CCC=C(C)C)cc1,53%,70%,12 µM,41%,67%,13%,Dose-dependent effect,55.4%,24%,23%,14.4%,46%,2 µM,58%,40%,69%,50%,78%,50%,77%,Activity (HL-60 [21]): 46.4%; inhibition of growth at 30 µM (HEp-2 [22]): 45%; inhibition of growth at 10 µM (DU-145 [23]): 57%; IC50 (THP-1 [24]): 4.2 µM; IC50 (PC-3 [25]): 15 µM; IC50 (HEp-2 [26]): 14 µM; inhibition of growth at 10 µM (MCF7 [27]): 37%; inhibition of growth at 20 µM (DU-145 [28]): 73%; inhibition of growth at 5 µM (HCT-15): 28%; inhibition of growth at 50 µM (IMR-32 [29]): 69%; inhibition of growth at 30 µM (HeLa [30]): 56%; Activity (HL-60 [31]): 54%; Activity (HL-60 [32]): 41%; IC50 (DU-145 [33]): 11 µM; inhibition of growth at 30 µM (IMR-32 [34]): 51%; Activity (HL-60 [35]): Dose-dependent effect; IC50 (HL-60 [35]): 16 µM; inhibition of growth at 5 µM (PC-3 [36]): 23%
CC1C(C(C)(C)O)CCC1(C)/C=C/c1ccc(O)cc1 (stereo unspecified),54%,76%,17 µM,35%,75%,46%,Dose-dependent effect,54%,27%,17%,12.4%,34%,1.8 µM,57%,62%,53%,62%,68%,55%,79%,Activity (HL-60 [21]): 31.7%; inhibition of growth at 30 µM (HEp-2 [22]): 53%; inhibition of growth at 10 µM (DU-145 [23]): 50%; IC50 (THP-1 [24]): 3.5 µM; IC50 (PC-3 [25]): 19 µM; IC50 (HEp-2 [26]): 19 µM; inhibition of growth at 10 µM (MCF7 [27]): 32%; inhibition of growth at 20 µM (DU-145 [28]): 54%; inhibition of growth at 5 µM (HCT-15): 29%; inhibition of growth at 50 µM (IMR-32 [29]): 85%; inhibition of growth at 30 µM (HeLa [30]): 52%; Activity (HL-60 [31]): 48%; Activity (HL-60 [32]): 34%; IC50 (DU-145 [33]): 14 µM; inhibition of growth at 30 µM (IMR-32 [34]): 57%; Activity (HL-60 [35]): Dose-dependent effect; IC50 (HL-60 [35]): 18 µM; inhibition of growth at 5 µM (PC-3 [36]): 24%
